Drawing on ChEMBL document CHEMBL4477162, “Galanthamine, Plicamine, and Secoplicamine Alkaloids from Zephyranthes candida and Their Anti-acetylcholinesterase and Anti-inflammatory Activities” (J Nat Prod, 2016), this text covers inhibition, IC50 and Activity for 24 compounds.

The subject of data set [1] is RAW264.7. Briefly: Antiinflammatory activity in mouse RAW264.7 cells assessed as inhibition of LPS-induced NO production at 200 uM after 24 hrs by Griess assay. It is filed as functional, cell-based.
The target in a further data set is Acetylcholinesterase (Electrophorus electricus, UniProt O42275). As to the kind of experiment: Inhibition of electric eel AChE using acetylthiocholine iodide as substrate measured every 13 secs by Ellman's method.
Data set [2] has as its system RAW264.7. As to the kind of experiment: Antiinflammatory activity in mouse RAW264.7 cells assessed as inhibition of LPS-induced NO production after 24 hrs by Griess assay. The following applies: RAW264.7, 24 h. It is filed as functional, cell-based. In a few lines:
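LPS-stimulated RAW 264.7 mouse macrophages; compound inhibition of NO production measured, with dexamethasone as positive control. The protocol follows a previously described method.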

In data set [3] the test system is RAW264.7. Briefly: Cytotoxicity against mouse RAW264.7 cells at 200 uM. It is filed as cell-based. The following applies: raw264.7, 200 µM.

Active and inactive are the calls of the source. The rule behind the calls is not given here.

Sequence of Acetylcholinesterase (O42275 whole entry): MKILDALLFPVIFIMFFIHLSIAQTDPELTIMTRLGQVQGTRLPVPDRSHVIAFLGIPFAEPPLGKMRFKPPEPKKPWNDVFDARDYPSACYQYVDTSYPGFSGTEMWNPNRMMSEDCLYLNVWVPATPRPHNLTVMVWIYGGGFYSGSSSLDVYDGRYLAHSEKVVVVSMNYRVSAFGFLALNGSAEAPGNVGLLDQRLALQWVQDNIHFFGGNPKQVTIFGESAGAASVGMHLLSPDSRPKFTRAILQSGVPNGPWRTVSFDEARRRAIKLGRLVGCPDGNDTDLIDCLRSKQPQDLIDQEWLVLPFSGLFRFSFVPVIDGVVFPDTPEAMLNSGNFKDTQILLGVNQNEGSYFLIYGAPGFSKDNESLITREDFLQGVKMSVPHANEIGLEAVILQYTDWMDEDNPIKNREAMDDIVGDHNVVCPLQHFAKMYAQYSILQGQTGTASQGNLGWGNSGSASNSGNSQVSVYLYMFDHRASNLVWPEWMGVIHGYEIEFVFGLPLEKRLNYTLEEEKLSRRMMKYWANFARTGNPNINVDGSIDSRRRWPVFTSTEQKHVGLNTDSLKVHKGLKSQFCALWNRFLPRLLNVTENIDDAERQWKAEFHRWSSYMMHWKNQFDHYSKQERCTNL

As to `COc1ccc2c3c1O[C@H]1C[C@@H](O)C=C[C@@]31CCN(C)C2`, the inhibition result with RAW264.7 [1] was “inactive”. Take `CO[C@@H]1C=C[C@@]23c4cc5c(cc4CN(CCc4c[nH]c6ccccc46)[C@@H]2C(=O)N(C)[C@H]3C1)OCO5`: the concentration for half-maximal inhibition (IC50) against Acetylcholinesterase was found to be 111 µM; in the data set with RAW264.7 [2] it was 18 µM. The Activity entry in the data set with RAW264.7 [3] is reported as “Non-Toxic”.

For the compound `COc1ccc2c3c1O[C@H]1C[C@@H](O)CC[C@@]31CCN(C)C2`, the inhibition result with RAW264.7 [1] is “inactive”. Same read-out and setting: for `CN1Cc2ccc(O)c3c2[C@@]2(CC[C@H](O)C[C@@H]2O3)[C@@H](O)C1` the value was “inactive”; for `CO[C@@H]1C=C[C@@]23c4cc5c(cc4CN(CCC(C)C)[C@@H]2C(=O)N(C)[C@H]3C1)OCO5`, “inactive”.

With `CO[C@@H]1C=C[C@@]23c4cc5c(cc4CN(CCCC(=O)O)[C@@H]2C(=O)N(C)[C@H]3C1)OCO5`, in the data set on RAW264.7 [2], the IC50 turned out to be 18.8 µM. For the same compound, the Activity entry in the data set on RAW264.7 [3] is listed as “Non-Toxic”. With `COc1ccc2c3c1O[C@H]1C[C@@H](O)C=C[C@@]31[C@@H](O)C[N+](C)([O-])C2` (stereo partly drawn), in the data set on RAW264.7 [1], the inhibition result is “inactive”. On the same count and under the same terms, for `CN1CC[C@@]23CC[C@H](O)C[C@@H]2Oc2c(O)ccc(c23)C1` the value was “inactive”; for `CO[C@@H]1C=C[C@@]23c4cc5c(cc4C=N[C@@H]2C(=O)N(C)[C@H]3C1)OCO5`, “inactive”; for `CO[C@@H]1C=C[C@@]23c4cc5c(cc4CN(C)[C@@H]2C(=O)N(C)[C@H]3C1)OCO5`, “inactive”. Regarding `CO[C@@H]1C=C[C@@]23c4cc5c(cc4C[N+]([O-])(CCc4ccc(O)cc4)[C@@H]2C(=O)N(C)[C@H]3C1)OCO5` (stereo partly drawn), the concentration for half-maximal inhibition (IC50) at Acetylcholinesterase stood at 75.3 µM; with RAW264.7 [2], 7.5 µM. For the same compound, in the data set on RAW264.7 [3], the Activity result is “Non-Toxic”. Take `CCCCCCN1Cc2cc3c(cc2[C@@]24C=C[C@@H](OC)C[C@@H]2N(C)C(=O)[C@@H]14)OCO3`: the inhibition entry with RAW264.7 [1] was “inactive”. On to `COc1ccc2c3c1O[C@H]1C[C@@H](O)CC[C@@]31[C@@H](O)C[N+](C)([O-])C2` (stereo partly drawn), for which the inhibition entry with RAW264.7 [1] was “inactive”.

With `CO[C@@H]1C=C[C@@]2(C(=O)N(CCC(C)C)Cc3cc4c(cc32)OCO4)[C@@H](N(C)C=O)C1`, the half-maximal inhibitory concentration (IC50) with RAW264.7 [2] worked out at 23.6 µM. For the same compound, in the data set with RAW264.7 [3], the Activity result was “Non-Toxic”.

Turning to `CO[C@@H]1C=C[C@@]2(C(=O)N(C)Cc3cc4c(cc32)OCO4)[C@@H](N(C)C=O)C1`, the inhibition entry in the data set on RAW264.7 [1] was “inactive”. On the same count and under the same terms, for `CN1CC[C@@]23C=C[C@H](O)C[C@@H]2Oc2c(O)ccc(c23)C1` the value was “inactive”.

`COc1ccc2c3c1O[C@H]1C[C@@H](O)CC[C@@]31[C@@H](O)CN(C)C2`: in the data set on RAW264.7 [1], the inhibition result was “inactive”. The same measure, in the same setting: for `COc1ccc2c3c1O[C@H]1[C@@H](O)[C@@H](O)C=C[C@@]31[C@@H](O)CN(C)C2` the value was “inactive”.

Consider `CN1Cc2ccc(O)c3c2[C@@]2(C=C[C@H](O)C[C@@H]2O3)[C@@H](O)C1`, for which the IC50 against Acetylcholinesterase amounted to 169 µM. For the same compound, in the data set with RAW264.7 [1], the inhibition entry was “inactive”. Take `COc1ccc2c3c1O[C@H]1C[C@@H](O)C=C[C@@]31[C@@H](O)CN(C)C2`: the inhibition entry with RAW264.7 [1] was “inactive”. Consider `CO[C@@H]1C=C[C@@]23c4cc5c(cc4CN(CCc4ccccc4)[C@@H]2C(=O)N(C)[C@H]3C1)OCO5`, for which the 50% inhibitory concentration (IC50) with RAW264.7 [2] is 10.2 µM. Also, the Activity result in the data set on RAW264.7 [3] is given as “Non-Toxic”. On to `CC[C@H](C)CN1Cc2cc3c(cc2[C@@]24C=C[C@@H](OC)C[C@@H]2N(C)C(=O)[C@@H]14)OCO3`, for which the inhibition entry in the data set on RAW264.7 [1] was “inactive”. Same read-out and setting: for `CO[C@@H]1C=C[C@@]23c4cc5c(cc4CN(CCc4ccc(O)cc4)[C@@H]2C(=O)N(C)[C@H]3C1)OCO5` the value was “inactive”. `CO[C@@H]1C=C[C@@]23c4cc5c(cc4C[N+]([O-])(CCC(C)C)[C@@H]2C(=O)N(C)[C@H]3C1)OCO5` (stereo partly drawn) yielded an IC50 at Acetylcholinesterase of 57.3 µM. In the data set on RAW264.7 [1], the inhibition result was “inactive”.
